Measured values reported in ChEMBL document CHEMBL1137037, “Pyrrolo[2,1-c][1,4]benzodiazepine-anthraquinone conjugates. Synthesis, DNA binding and cytotoxicity” (Bioorg Med Chem Lett, 2004).

What was measured:
[1] = test system: Calf thymus DNA; test: Thermal denaturation of calf thymus DNA at 0 h at 37 degree C; format: nucleic-acid assay; details: Bos taurus
Method in brief: (§1)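 Calf thymus DNA at 100 μM with ligand at 20 μM (1:5 [PBD]/[DNA] molar ratio), in 10 mM sodium phosphate plus 1 mM EDTA, pH 7.00 ± 0.01. Samples were incubated at 37 °C for 0 h or 18 h before thermal melting. The value is the induced ΔTm against DNA alone, whose Tm is the mean of 10 separate determinations.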

[2] = test system: A549; test: Percent growth inhibition against human lung A-549 cell lines at the concentration of 10E-4; format: functional
[3] = test system: HCT-15; test: Percent growth inhibition against human colon HCT-15 cell lines at the concentration of 10E-6; format: functional
[4] = test system: HT-29; test: Percent growth inhibition against human colon HT-29 cell lines at the concentration of 10E-5; format: functional
[5] = test system: HOP-62; test: Percent growth inhibition against human lung HOP-62 cell lines at the concentration of 10E-6; format: functional
[6] = test system: SiHa; test: Percent growth inhibition against human cervix SiHa cell lines at the concentration of 10E-5; format: functional
[7] = test system: HT-29; test: Percent growth inhibition against human colon HT-29 cell lines at the concentration of 10E-4; format: functional
[8] = test system: HCT-15; test: Percent growth inhibition against human colon HCT-15 cell lines at the concentration of 10E-5; format: functional
[9] = test system: A549; test: Percent growth inhibition against human lung A-549 cell lines at the concentration of 10E-5; format: functional
[10] = test system: HOP-62; test: Percent growth inhibition against human lung HOP-62 cell lines at the concentration of 10E-5; format: functional
[11] = test system: A549; test: Percent growth inhibition against human lung A-549 cell lines at the concentration of 10E-6; format: functional
[12] = test system: SiHa; test: Percent growth inhibition against human cervix SiHa cell lines at the concentration of 10E-6; format: functional
[13] = test system: SiHa; test: Percent growth inhibition against human cervix SiHa cell lines at the concentration of 10E-4; format: functional
[14] = test system: Calf thymus DNA; test: Thermal denaturation of calf thymus DNA at 18 hr at 37 degree C; format: nucleic-acid assay; details: Bos taurus; method in brief: as §1
[15] = test system: HT-29; test: Percent growth Inhibition against human colon HT-29 cell lines at the concentration of 10E-6; format: functional
[16] = test system: Calf thymus DNA; test: Thermal denaturation of calf thymus DNA at 37 degree C; format: nucleic-acid assay; details: Bos taurus; method in brief: as §1
[17] = test system: L1210; test: In vitro cytotoxicity against mouse leukemia L1210 cell lines; format: functional, cell-based

ΔTm [1] [°C] | ΔTm [14] [°C] | Compound | Inhibition [2] [%] | Inhibition [3] [%] | Inhibition [4] [%] | Inhibition [5] [%] | Inhibition [6] [%] | Inhibition [7] [%] | Inhibition [8] [%] | Inhibition [9] [%] | Inhibition [10] [%] | Inhibition [11] [%] | Inhibition [12] [%] | Inhibition [13] [%] | Inhibition [15] [%] | ΔTm [16] [°C] | IC50 [17] [nM]
5.1 | 5.2 | COc1cc2c(cc1OCCCCC(=O)Nc1cccc3c1C(=O)c1ccccc1C3=O)N=C[C@@H]1CCCN1C2=O | 93 | 61 | 87 | 73 | 49 | 93 | 82 | 10 | 97 | 56 | 40 | 73 | 73 | – | –
8.9 | 9.1 | COc1cc2c(cc1OCCCC(=O)Nc1cccc3c1C(=O)c1ccccc1C3=O)N=C[C@@H]1CCCN1C2=O | 93 | 59 | 86 | 74 | 52 | 93 | 66 | 27 | 90 | 47 | 41 | 57 | 68 | – | –
– | – | O=C1c2c(O)ccc(O)c2C(=O)c2c(NCCNCCO)ccc(NCCNCCO)c21 [MITOXANTRONE] | – | – | – | – | – | – | – | – | – | – | – | – | – | 15.9 | 100

Compound | ΔTm [1] [°C] | ΔTm [14] [°C] | Inhibition [2] [%] | Inhibition [3] [%] | Inhibition [4] [%] | Inhibition [5] [%] | Inhibition [6] [%] | Inhibition [7] [%] | Inhibition [8] [%] | Inhibition [9] [%] | Inhibition [10] [%] | Inhibition [11] [%] | Inhibition [12] [%] | Inhibition [13] [%] | Inhibition [15] [%] | ΔTm [16] [°C] | IC50 [17] [nM]
COc1cc2c(cc1O)N=C[C@@H]1CCCN1C2=O | 0.3 | – | – | – | – | – | – | – | – | – | – | – | – | – | – | – | –
